The test has as its target T1, Nuclear factor NF-kappa-B p105 subunit (Homo sapiens, UniProt P19838).
T1 sequence (P19838 whole entry): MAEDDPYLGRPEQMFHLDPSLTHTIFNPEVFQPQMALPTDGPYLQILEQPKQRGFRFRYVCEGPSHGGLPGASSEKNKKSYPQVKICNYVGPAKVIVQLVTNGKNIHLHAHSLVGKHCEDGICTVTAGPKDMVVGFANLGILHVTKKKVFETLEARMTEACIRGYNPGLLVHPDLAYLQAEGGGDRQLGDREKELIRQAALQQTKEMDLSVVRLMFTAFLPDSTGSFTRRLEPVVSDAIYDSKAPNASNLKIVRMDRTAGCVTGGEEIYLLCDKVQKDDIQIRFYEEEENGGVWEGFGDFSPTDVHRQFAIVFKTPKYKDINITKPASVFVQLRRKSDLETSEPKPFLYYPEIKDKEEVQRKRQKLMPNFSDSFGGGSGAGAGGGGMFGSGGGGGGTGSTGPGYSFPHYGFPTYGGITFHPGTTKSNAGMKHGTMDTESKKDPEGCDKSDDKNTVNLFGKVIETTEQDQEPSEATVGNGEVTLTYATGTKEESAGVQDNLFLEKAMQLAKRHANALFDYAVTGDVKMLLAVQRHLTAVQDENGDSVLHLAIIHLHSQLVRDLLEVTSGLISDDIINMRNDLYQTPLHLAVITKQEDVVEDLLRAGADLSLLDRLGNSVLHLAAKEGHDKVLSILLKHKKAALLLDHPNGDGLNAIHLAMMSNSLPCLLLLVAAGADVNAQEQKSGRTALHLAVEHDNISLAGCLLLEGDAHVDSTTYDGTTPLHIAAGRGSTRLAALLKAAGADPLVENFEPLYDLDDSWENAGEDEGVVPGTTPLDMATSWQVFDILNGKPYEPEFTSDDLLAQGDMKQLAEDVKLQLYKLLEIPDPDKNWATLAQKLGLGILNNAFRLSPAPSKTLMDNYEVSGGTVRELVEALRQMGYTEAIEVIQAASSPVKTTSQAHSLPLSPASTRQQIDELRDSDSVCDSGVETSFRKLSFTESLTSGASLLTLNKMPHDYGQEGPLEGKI
Briefly: In vitro inhibitory activity against human Jurkat T-Cells stably transfected with an Nuclear factor kappa B transcription factor. Summed up: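 Jurkat T-cells stably carrying NF-κB site (MHC promoter) on minimal SV-40 promoter driving luciferase, plated 1 × 10^6 cells/mL in 10% Serum-Plus 18 h prior. Compound in 0.2% DMSO/H2O added 0.5 h at 37 °C; induced with PMA 50 ng/mL and PHA 1 μg/mL, 5 h at 37 °C. Lysate luminescence read; IC50 = concentration halving luciferase versus control.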

SMILES strings stand for the structures. Where only a bound is given, the exact number is not on record here.

A word on the IC50: it is the concentration needed to halve the response being measured. Low readings indicate greater potency in that assay, high ones weaker potency in that assay.

Molecule `Nc1ncc(C(=O)Nc2cc(Cl)cc(Cl)c2)c(C(F)(F)F)n1` [2-Amino-4-trifluoromethyl-pyrimidine-5-carboxylic acid (3,5-dichloro-phenyl)-amide] yielded an IC50 of more than 10 µM.

`O=C(Nc1cc(Cl)cc(Cl)c1)c1cnc(NCc2ccccc2)nc1C(F)(F)F` [2-Benzylamino-4-trifluoromethyl-pyrimidine-5-carboxylic acid (3,5-dichloro-phenyl)-amide] had an IC50 of more than 10 µM.

In turn, `CCCCNc1ncc(C(=O)Nc2cc(Cl)cc(Cl)c2)c(C(F)(F)F)n1` [2-Butylamino-4-trifluoromethyl-pyrimidine-5-carboxylic acid (3,5-dichloro-phenyl)-amide] gave a 50% inhibitory concentration (IC50) of more than 10 µM.

Take `O=C(Nc1cc(Cl)nc(Cl)n1)c1cnc(Cl)nc1C(F)(F)F` [2-Chloro-4-trifluoromethyl-pyrimidine-5-carboxylic acid (2,6-dichloro-pyrimidin-4-yl)-amide]: the half-inhibitory concentration (IC50) was 0.8 µM.

Take `Cc1cccc(C)c1NC(=O)c1cnc(Cl)nc1C(F)(F)F` [2-Chloro-4-trifluoromethyl-pyrimidine-5-carboxylic acid (2,6-dimethyl-phenyl)-amide]: the IC50 is more than 10 µM.

Regarding `O=C(Nc1cc(Cl)c(Cl)c(Cl)c1)c1cnc(Cl)nc1C(F)(F)F` [2-Chloro-4-trifluoromethyl-pyrimidine-5-carboxylic acid (3,4,5-trichloro-phenyl)-amide], the 50% inhibitory concentration (IC50) worked out at 0.9 µM.

Molecule `O=C(Nc1cc(C(F)(F)F)cc(C(F)(F)F)c1)c1cnc(Cl)nc1C(F)(F)F` [2-Chloro-4-trifluoromethyl-pyrimidine-5-carboxylic acid (3,5-bis-trifluoromethyl-phenyl)-amide] gave an IC50 of 0.05 µM.

Molecule `O=C(Nc1cc(Cl)cc(Cl)c1)c1cnc(Cl)nc1C(F)(F)F` [2-Chloro-4-trifluoromethyl-pyrimidine-5-carboxylic acid (3,5-dichloro-phenyl)-amide] had an IC50 of 0.5 µM.

Molecule `CN(C(=O)c1cnc(Cl)nc1C(F)(F)F)c1cc(Cl)cc(Cl)c1` [2-Chloro-4-trifluoromethyl-pyrimidine-5-carboxylic acid (3,5-dichloro-phenyl)-methyl-amide] came in with a concentration for half-maximal inhibition (IC50) of 2.3 µM.

Molecule `COc1cc(NC(=O)c2cnc(Cl)nc2C(F)(F)F)cc(OC)c1` [2-Chloro-4-trifluoromethyl-pyrimidine-5-carboxylic acid (3,5-dimethoxy-phenyl)-amide] returned a 50% inhibitory concentration (IC50) of 1.2 µM.

In the case of `CCCCNC(=O)c1cc(NC(=O)c2cnc(Cl)nc2C(F)(F)F)cc(C(F)(F)F)c1` [2-Chloro-4-trifluoromethyl-pyrimidine-5-carboxylic acid (3-butylcarbamoyl-5-trifluoromethyl-phenyl)-amide], the half-maximal inhibitory concentration (IC50) is more than 10 µM.

Molecule `NC(=O)c1cc(NC(=O)c2cnc(Cl)nc2C(F)(F)F)cc(C(F)(F)F)c1` [2-Chloro-4-trifluoromethyl-pyrimidine-5-carboxylic acid (3-carbamoyl-5-trifluoromethyl-phenyl)-amide] showed an IC50 of 5 µM.

On to `Cc1cc(NC(=O)c2cnc(Cl)nc2C(F)(F)F)on1` [2-Chloro-4-trifluoromethyl-pyrimidine-5-carboxylic acid (3-methyl-isoxazol-5-yl)-amide], for which the IC50 is 4 µM.

On to `O=C(Nc1ccc(C(F)(F)F)cc1)c1cnc(Cl)nc1C(F)(F)F` [2-Chloro-4-trifluoromethyl-pyrimidine-5-carboxylic acid (4-trifluoromethyl-phenyl)-amide], for which it took 0.38 µM to reach half-maximal inhibition (IC50).

The molecule `Cc1ccc(NC(=O)c2cnc(Cl)nc2C(F)(F)F)s1` [2-Chloro-4-trifluoromethyl-pyrimidine-5-carboxylic acid (5-methyl-thiophen-2-yl)-amide] gave an IC50 of 2.3 µM.

Molecule `O=C(c1cnc(Cl)nc1C(F)(F)F)N(Cc1ccccc1)c1cc(Cl)cc(Cl)c1` [2-Chloro-4-trifluoromethyl-pyrimidine-5-carboxylic acid benzyl-(3,5-dichloro-phenyl)-amide] registered a 50% inhibitory concentration (IC50) of 2.7 µM. This IC50 and that of the molecule before are within 1.5-fold of each other.

Consider `CCCCNC(=O)c1cnc(Cl)nc1C(F)(F)F` [2-Chloro-4-trifluoromethyl-pyrimidine-5-carboxylic acid butylamide], for which the IC50 is more than 10 µM.

Consider `O=C(Nc1ccccc1)c1cnc(Cl)nc1C(F)(F)F` [2-Chloro-4-trifluoromethyl-pyrimidine-5-carboxylic acid phenylamide], for which the IC50 is more than 10 µM.

`O=C(Nc1cc(Cl)cc(Cl)c1)c1cnc(NC2CCCCC2)nc1C(F)(F)F` [2-Cyclohexylamino-4-trifluoromethyl-pyrimidine-5-carboxylic acid (3,5-dichloro-phenyl)-amide] came in with a half-maximal inhibitory concentration (IC50) of more than 10 µM.

Molecule `CN(C)c1ncc(C(=O)Nc2cc(Cl)cc(Cl)c2)c(C(F)(F)F)n1` [2-Dimethylamino-4-trifluoromethyl-pyrimidine-5-carboxylic acid (3,5-dichloro-phenyl)-amide] registered an IC50 of more than 10 µM.

As for `O=C(Nc1cc(Cl)cc(Cl)c1)c1cnc(=O)[nH]c1C(F)(F)F` [2-Hydroxy-4-trifluoromethyl-pyrimidine-5-carboxylic acid (3,5-dichloro-phenyl)-amide], the IC50 is more than 10 µM.

The molecule `COc1ncc(C(=O)Nc2cc(Cl)cc(Cl)c2)c(C(F)(F)F)n1` [2-Methoxy-4-trifluoromethyl-pyrimidine-5-carboxylic acid (3,5-dichloro-phenyl)-amide] came in with an IC50 of more than 10 µM.

`O=C(Nc1cc(Cl)cc(Cl)c1)c1cnc(Nc2ccccc2)nc1C(F)(F)F` [2-Phenylamino-4-trifluoromethyl-pyrimidine-5-carboxylic acid (3,5-dichloro-phenyl)-amide]: the half-maximal inhibitory concentration (IC50) is more than 10 µM.

Consider `O=C(Nc1cc(Cl)cc(Cl)c1)c1cnc(N2CCCCC2)nc1C(F)(F)F` [2-Piperidin-1-yl-4-trifluoromethyl-pyrimidine-5-carboxylic acid (3,5-dichloro-phenyl)-amide], for which half-maximal inhibition (IC50) required 5 µM.

In the case of `CCCCOC(=O)c1cc(NC(=O)c2cnc(Cl)nc2C(F)(F)F)cc(C(F)(F)F)c1` [3-[(2-Chloro-4-trifluoromethyl-pyrimidine-5-carbonyl)-amino]-5-trifluoromethyl-benzoic acid butyl ester], the IC50 amounted to 0.17 µM. This IC50 lies about 29-fold lower than the previous one.

`O=C(OC1CCCCC1)c1cc(NC(=O)c2cnc(Cl)nc2C(F)(F)F)cc(C(F)(F)F)c1` [3-[(2-Chloro-4-trifluoromethyl-pyrimidine-5-carbonyl)-amino]-5-trifluoromethyl-benzoic acid cyclohexyl ester]: the half-maximal inhibitory concentration (IC50) turned out to be 1.8 µM.

For the molecule `CCOP(=O)(COC(=O)c1cc(NC(=O)c2cnc(Cl)nc2C(F)(F)F)cc(C(F)(F)F)c1)OCC` [3-[(2-Chloro-4-trifluoromethyl-pyrimidine-5-carbonyl)-amino]-5-trifluoromethyl-benzoic acid diethoxy-phosphorylmethyl ester], the IC50 worked out at 4.6 µM. Against the preceding molecule, the IC50 is about 2.6-fold higher.

Turning to `CCOC(=O)c1cc(NC(=O)c2cnc(Cl)nc2C(F)(F)F)cc(C(F)(F)F)c1` [3-[(2-Chloro-4-trifluoromethyl-pyrimidine-5-carbonyl)-amino]-5-trifluoromethyl-benzoic acid ethyl ester], it took 0.28 µM to reach half-maximal inhibition (IC50).

As for `CCCCCCOC(=O)c1cc(NC(=O)c2cnc(Cl)nc2C(F)(F)F)cc(C(F)(F)F)c1` [3-[(2-Chloro-4-trifluoromethyl-pyrimidine-5-carbonyl)-amino]-5-trifluoromethyl-benzoic acid hexyl ester], it took 0.62 µM to reach half-maximal inhibition (IC50).

Consider `CCCCCCCCOC(=O)c1cc(NC(=O)c2cnc(Cl)nc2C(F)(F)F)cc(C(F)(F)F)c1` [3-[(2-Chloro-4-trifluoromethyl-pyrimidine-5-carbonyl)-amino]-5-trifluoromethyl-benzoic acid octyl ester], for which half-maximal inhibition (IC50) required 1.8 µM.

`O=C(Nc1cc(Cl)cc(Cl)c1)c1cncnc1C(F)(F)F` [4-Trifluoromethyl-pyrimidine-5-carboxylic acid (3,5-dichloro-phenyl)-amide] gave an IC50 of more than 10 µM.

The values are drawn from BindingDB's records for doi:10.1021/jm970671g (Signal Pharmaceuticals, 1998).
